# According to ChEMBL document CHEMBL2010801, “Semisynthesis and antimicrobial activity of novel guttiferone-A derivatives” (Bioorg Med Chem, 2012):
# The source made the active and inactive calls. No cut-off for these calls is given here.
# Experiments:
# Escherichia coli = test: Antimicrobial activity against Escherichia coli ATCC 25922 after 24 hrs by broth microdilution method; assay type: functional
# Method in brief: (§1)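 Microplate broth microdilution with a serial dilution series of compounds, using chloramphenicol as the antibacterial control. Bacterial plates were incubated at 35 °C for 24 h.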
# Nannizzia gypsea = test: Antifungal activity against Microsporum gypseum after 48 hrs by broth microdilution method; assay type: functional
# Method in brief: (§2)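 Broth microdilution against filamentous fungi with serially diluted compounds. Amphotericin B (fungicidal) and fluconazole (fungistatic) were run as controls. Plates were incubated at 30 °C for 48 h.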
# Candida albicans = test: Antifungal activity against Candida albicans ATCC 09548 after 24 hrs by broth microdilution method; assay type: functional
# Method in brief: (§3)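 Broth microdilution in microplates with a serial dilution series of compounds. Amphotericin B served as the fungicidal control and fluconazole as the fungistatic control. Yeast plates were incubated at 37 °C for 24 h.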
# Pichia kudriavzevii = test: Antifungal activity against Candida krusei ATCC 6258 after 24 hrs by broth microdilution method; assay type: functional; method in brief: as §3
# Staphylococcus aureus [1] = test: Ratio of MIC100 for chloramphenicol to MIC100 of compound for Staphylococcus aureus ATCC 6538 after 24 hrs by broth microdilution method; assay type: functional
# Candida tropicalis = test: Antifungal activity against Candida tropicalis ATCC 750 after 24 hrs by broth microdilution method; assay type: functional; method in brief: as §3
# [2] = test system: Staphylococcus epidermidis; test: Antimicrobial activity against Staphylococcus epidermidis ATCC 12228 after 24 hrs by broth microdilution method; assay type: functional; details: ATCC 12228, 24 h; method in brief: as §1
# Trichophyton tonsurans = test: Antifungal activity against Trichophyton tonsurans after 48 hrs by broth microdilution method; assay type: functional; method in brief: as §2
# [3] = Cytotoxicity against human PBMC after 48 hrs by MTT assay; assay type: cell-based; details: PBMC (peripheral blood mononuclear cells)
# Method in brief: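 Normal human PBMC from healthy volunteers were isolated by Ficoll-Hypaque density gradient and seeded at 2.4 × 10⁶ cells/mL. Compounds were added at 100 to 0.06 and cells held 48 h at 37 °C, 5% CO₂. MTT was then added for 4 h, formazan dissolved in DMSO and A560 read. Untreated cells were taken as 100% viability. CC50 was obtained by linear regression.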
# Salmonella typhimurium = test: Antimicrobial activity against Salmonella typhimurium ATCC 14028 after 24 hrs by broth microdilution method; assay type: functional; details: Salmonella enterica subsp. enterica serovar Typhimurium; method in brief: as §1
# Proteus mirabilis = test: Antimicrobial activity against Proteus mirabilis ATCC 25933 after 24 hrs by broth microdilution method; assay type: functional; method in brief: as §1
# Bacillus cereus = test: Antimicrobial activity against Bacillus cereus ATCC 11778 after 24 hrs by broth microdilution method; assay type: functional; details: ATCC 11778, 24 h; method in brief: as §1
# Nakaseomyces glabratus = test: Antifungal activity against Candida glabrata ATCC 90030 after 24 hrs by broth microdilution method; assay type: functional; method in brief: as §3
# Staphylococcus aureus [4] = test: Antimicrobial activity against Staphylococcus aureus ATCC 6538 after 24 hrs by broth microdilution method; assay type: functional; details: ATCC 6538, 24 h; method in brief: as §1
# Cryptococcus neoformans = test: Antifungal activity against Cryptococcus neoformans ATCC 90012 after 24 hrs by broth microdilution method; assay type: functional; method in brief: as §3
# [5] = test system: Staphylococcus epidermidis; test: Ratio of MIC100 for chloramphenicol to MIC100 of compound for Staphylococcus epidermidis ATCC 12228 after 24 hrs by broth microdilution method; assay type: functional
# Candida parapsilosis = test: Antifungal activity against Candida parapsilosis ATCC 69548 after 24 hrs by broth microdilution method; assay type: functional; method in brief: as §3
# Pseudomonas aeruginosa = test: Antimicrobial activity against Pseudomonas aeruginosa ATCC 9027 after 24 hrs by broth microdilution method; assay type: functional; method in brief: as §1
smiles,measurement,setting,value
CC(C)=CCC[C@]1(C)[C@@H](CC=C(C)C)C[C@@]2(CC=C(C)C)C(=O)C(C(=O)c3ccc(OS(=O)(=O)c4ccc(C)cc4)c(OS(=O)(=O)c4ccc(C)cc4)c3)=C(O)[C@]1(CC=C(C)C)C2=O,MIC50,Escherichia coli,inactive
same,MIC100,Escherichia coli,inactive
same,MIC50,Nannizzia gypsea,inactive
same,MIC100,Nannizzia gypsea,inactive
same,MIC50,Candida albicans,inactive
same,MIC100,Candida albicans,inactive
same,MIC50,Pichia kudriavzevii,inactive
same,MIC100,Pichia kudriavzevii,inactive
same,Ratio,Staphylococcus aureus [1],4.39
same,MIC50,Candida tropicalis,inactive
same,MIC100,Candida tropicalis,inactive
same,MIC50,[2],2740 µM
same,MIC50,Trichophyton tonsurans,inactive
same,MIC100,Trichophyton tonsurans,inactive
same,CC50 at 48 h,[3],> 113 µM
same,MIC50,Salmonella typhimurium,inactive
same,MIC100,Proteus mirabilis,inactive
same,MIC50,Bacillus cereus,171 µM
same,MIC,Bacillus cereus; read-out: MIC100,21.9 µM
same,MIC50,Nakaseomyces glabratus,inactive
same,MIC100,Nakaseomyces glabratus,inactive
same,MIC50,Staphylococcus aureus [4]; read-out: MIC50,43 µM
same,MIC,Staphylococcus aureus [4]; read-out: MIC100,2.74 µM
same,MIC100,Cryptococcus neoformans,inactive
same,MIC50,"Cryptococcus neoformans; ATCC 90012, 24 h",43.9 µM
same,Ratio,[5],3.5
same,MIC50,Candida parapsilosis,inactive
same,MIC100,Candida parapsilosis,inactive
same,MIC50,Pseudomonas aeruginosa,inactive
same,MIC100,Pseudomonas aeruginosa,inactive
